Laboratory results from ChEMBL document CHEMBL2163246 (J Nat Prod, 2012).
pIC50: −log10 of the molar value. In brackets after ≈: the same amount, converted by molar mass. Where a SMILES comes first, the peptide text is derived from it.

Columns and labels:
MDA-MB-231 = assay: Cytotoxicity against human MDA-MB-231 cells after 72 hrs by MTS assay; assay type: functional, cell-based; conditions: MDA-MB-231, 72 h
Method in brief: (§1)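 Cells plated at 4 × 10³ cells/well, left overnight, then exposed to increasing concentrations (0.064–40 μM) diluted from DMSO solution into culture medium. After 72 h, MTS/PMS reagent added; absorbance read at 490 nm. Viability = (OD_treat − OD_blank)/(OD_control − OD_blank) × 100%, mean of triplicate wells; DMSO + medium untreated cells as control.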

KB [1] = assay: Cytotoxicity against human KB cells after 72 hrs by MTS assay; assay type: functional, cell-based; method in brief: as §1
Escherichia coli = assay: Antimicrobial activity against Escherichia coli; assay type: functional
KB [2] = assay: Cytotoxicity against human KB cells; assay type: functional, cell-based
Pseudomonas aeruginosa = assay: Antimicrobial activity against Pseudomonas aeruginosa; assay type: functional
Jurkat = assay: Cytotoxicity against human Jurkat T cells after 72 hrs by MTS assay; assay type: functional, cell-based; method in brief: as §1
MOLT-4 = assay: Cytotoxicity against human MOLT4 cells after 72 hrs by MTS assay; assay type: functional, cell-based; conditions: MOLT-4, 72 h; method in brief: as §1
[3] = Cytotoxicity against mouse EAC cells; assay type: functional; conditions: Ehrlich
[4] = Cytotoxicity against mouse DLA cells; assay type: functional
Candida albicans = assay: Antimicrobial activity against Candida albicans; assay type: functional

SMILES	pIC50 (MDA-MB-231)	pIC50 (KB [1])	other results
CC(C)C[C@@H]1NC(=O)CNC(=O)[C@H](Cc2ccccc2)NC(=O)[C@H](Cc2ccc(O)cc2)NC(=O)[C@@H]2CCCN2C(=O)[C@H](C)NC1=O (HELM PEPTIDE1{A.P.Y.F.G.L}$PEPTIDE1,PEPTIDE1,1:R1-6:R2$$$V2.0)	4.99	5.20	
COc1cccc2c1C(=O)c1c(O)c3c(c(O)c1C2=O)C[C@@](O)(C(=O)CO)C[C@@H]3O[C@H]1C[C@H](N)[C@H](O)[C@H](C)O1 [DOXORUBICIN]	7.40		
CC(C)C[C@@H]1NC(=O)CNC(=O)[C@H](Cc2ccccc2)NC(=O)[C@H](Cc2ccc(O)cc2)NC(=O)[C@H](C)NC(=O)CNC1=O (HELM PEPTIDE1{A.Y.F.G.L.G}$PEPTIDE1,PEPTIDE1,1:R1-6:R2$$$V2.0)	< 5.00	< 5.00	
CC(C)C[C@@H]1NC(=O)CNC(=O)[C@H](Cc2ccccc2)NC(=O)[C@H](C)NC(=O)[C@@H]2CCCN2C(=O)CNC1=O (HELM PEPTIDE1{A.F.G.L.G.P}$PEPTIDE1,PEPTIDE1,1:R1-6:R2$$$V2.0)	< 5.00	< 5.00	
CC(C)C[C@@H]1NC(=O)CNC(=O)[C@H](Cc2ccccc2)NC(=O)[C@H](Cc2ccc(O)cc2)NC(=O)[C@@H]2CCCN2C(=O)CNC1=O [Cherimolacyclopeptide E] (HELM PEPTIDE1{F.G.L.G.P.Y}$PEPTIDE1,PEPTIDE1,1:R1-6:R2$$$V2.0)	< 5.00	< 5.00	MIC (Escherichia coli): 6 µg/mL (≈ 9.45 µM); pIC50 (KB [2]): < 5.00; MIC (Pseudomonas aeruginosa): 6 µg/mL (≈ 9.45 µM); pIC50 (Jurkat): < 5.00; pIC50 (MOLT-4): < 5.00; CC50 [3]: 4.96 µM; CC50 [4]: 2.76 µM; MIC (Candida albicans): 6 µg/mL (≈ 9.45 µM)
CC(C)C[C@@H]1NC(=O)[C@H](C)NC(=O)[C@H](Cc2ccccc2)NC(=O)[C@H](Cc2ccc(O)cc2)NC(=O)[C@@H]2CCCN2C(=O)CNC1=O (HELM PEPTIDE1{A.L.G.P.Y.F}$PEPTIDE1,PEPTIDE1,1:R1-6:R2$$$V2.0)	5.11	5.11	
CC(C)C[C@@H]1NC(=O)CNC(=O)[C@H](C)NC(=O)[C@H](Cc2ccc(O)cc2)NC(=O)[C@@H]2CCCN2C(=O)CNC1=O (HELM PEPTIDE1{A.G.L.G.P.Y}$PEPTIDE1,PEPTIDE1,1:R1-6:R2$$$V2.0)	< 5.00	< 5.00	
C[C@@H]1NC(=O)CNC(=O)[C@H](Cc2ccccc2)NC(=O)[C@H](Cc2ccc(O)cc2)NC(=O)[C@@H]2CCCN2C(=O)CNC1=O (HELM PEPTIDE1{A.G.P.Y.F.G}$PEPTIDE1,PEPTIDE1,1:R1-6:R2$$$V2.0)	< 5.00	< 5.00	
CC(C)C[C@@H]1NC(=O)CNC(=O)[C@H](Cc2ccccc2)NC(=O)[C@H](Cc2ccc(O)cc2)NC(=O)CNC(=O)CNC1=O (HELM PEPTIDE1{F.G.L.G.G.Y}$PEPTIDE1,PEPTIDE1,1:R1-6:R2$$$V2.0)	< 5.00	< 5.00	
